Data as given in article PMC6818095 (Journal of medicinal chemistry, 2014).

Tests used:
σ2 receptor = target: T1, σ2 receptor (Rattus norvegicus, UniProt Q5U3Y7); type: binding; conditions: for lower binding affinity for σ2 receptor than corresponding methoxy-substituted congeners: 39e and 39f versus 39b and 39c; for increase of selectivity for σ2 compared to 26 / increase of σ2 binding affinity compared to 26: relative to nonsubstituted 1H-[1,2,3]triazole carboxamide analogue 26
T1 sequence (Q5U3Y7 1-176): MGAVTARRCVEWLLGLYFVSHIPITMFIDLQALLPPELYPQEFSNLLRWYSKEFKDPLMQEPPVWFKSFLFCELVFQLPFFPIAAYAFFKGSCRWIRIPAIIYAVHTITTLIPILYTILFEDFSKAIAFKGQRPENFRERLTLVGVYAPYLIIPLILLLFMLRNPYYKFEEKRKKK

[1] = tested on: EMT-6 murine breast cancer cells; assay: functional assay: cell viability; type: cell-based; conditions: for cytotoxicity (in words): EMT-6 cells, cell viability assay
Procedure, shortened: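 EMT-6 murine breast cancer cells grown in DMEM with 10% FBS and penicillin/streptomycin at 37 °C, 5% CO2; seeded 5 × 10^3 cells/well 24 h before dosing. Test compound in DMSO serially diluted in medium (final DMSO ≤1.0%), 24 or 48 h exposure. MTS reagent 1–2 h at 37 °C, A490. Viability relative to untreated cells; EC50 from dose–response curves; triplicate, mean ± SEM of three experiments.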

Structure (SMILES) | increase of selectivity for σ2 compared to 26 (σ2 receptor) | increase of σ2 binding affinity compared to 26 (σ2 receptor) | also measured
COc1cc2c(cc1OC)CN(CCCCNC(=O)c1cc(-n3cc(CN(C)C)nn3)ccc1OCCF)CC2 [compound 65, N-(4-(6,7-Dimethoxy-3,4-dihydroisoquinolin-2(1H)-yl)butyl)-5-(4-((dimethylamino)methyl)-1H-1,2,3-triazol-1-yl)-2-(2-fluoroethoxy)benzamide] | – | – | σ2 binding affinity lower than lead compound 8 (σ2 receptor; 65 versus lead compound 8): 14 fold; σ2 binding affinity lower than lead compound 9 (σ2 receptor; 65 versus lead compound 9): 89 fold
COc1cc2c(cc1OC)CN(CCCCNC(=O)c1cn(Cc3ccc(O)cc3)nn1)CC2 [39f, N-(4-(6,7-Dimethoxy-3,4-dihydro-1H-isoquinolin-2-yl)butyl)-1-(4-hydroxybenzyl)-1H-1,2,3-triazole-4-carboxamide] | – | – | lower binding affinity for σ2 receptor than corresponding methoxy-substituted congeners (σ2 receptor): 2 fold
Fc1ccc(-n2cc(CCCCN3CCC4(CC3)OCc3ccccc34)c3ccccc32)cc1 [siramesine, reference compound] | – | – | cytotoxicity (in words) [1]: potent cytotoxicity
COc1cccc(-n2cc(C(=O)NCCCCN3CCc4cc(OC)c(OC)cc4C3)nn2)c1 [24e, N-(4-(6,7-Dimethoxy-3,4-dihydro-1H-isoquinolin-2-yl)butyl)-1-(3-methoxyphenyl)-1H-1,2,3-triazole-4-carboxamide] | 629 fold | 341 fold | –
COc1cc2c(cc1OC)CN(CCCCNC(=O)c1cn(Cc3cccc(O)c3)nn1)CC2 [39e, N-(4-(6,7-Dimethoxy-3,4-dihydro-1H-isoquinolin-2-yl)butyl)-1-(3-hydroxybenzyl)-1H-1,2,3-triazole-4-carboxamide] | – | – | lower binding affinity for σ2 receptor than corresponding methoxy-substituted congeners (σ2 receptor): 2 fold
COc1ccc(-n2cc(C(=O)NCCCCN3CCc4cc(OC)c(OC)cc4C3)nn2)cc1 [24f, N-(4-(6,7-Dimethoxy-3,4-dihydro-1H-isoquinolin-2-yl)butyl)-1-(4-methoxyphenyl)-1H-1,2,3-triazole-4-carboxamide] | – | 186 fold | cytotoxicity (in words) [1]: did not induce cytotoxicity; agonist/antagonist classification at the σ2 receptor ([1]; based on cytotoxicity in EMT-6 cells relative to siramesine): antagonist
COc1cccc(Cn2cc(C(=O)NCCN3CCc4cc(OC)c(OC)cc4C3)nn2)c1 [40e, N-(2-(6,7-Dimethoxy-3,4-dihydro-1H-isoquinolin-2-yl)ethyl)-1-(3-methoxybenthyl)-1H-1,2,3-triazole-4-carboxamide] | – | – | σ2 binding affinity lower than the 4-carbon spacer congeners (σ2 receptor; 2-carbon spacer 40a–40f versus 24d–24f and 39a–39c): 20 fold
COc1cc2c(cc1OC)CN(CCCCNC(=O)c1cn(-c3ccccc3OC)nn1)CC2 [24d, N-(4-(6,7-Dimethoxy-3,4-dihydro-1H-isoquinolin-2-yl)butyl)-1-(2-methoxyphenyl)-1H-1,2,3-triazole-4-carboxamide] | 817 fold | 682 fold | –

Continued, in another order:

increase of selectivity for σ2 compared to 26 (σ2 receptor) | increase of σ2 binding affinity compared to 26 (σ2 receptor) | Structure (SMILES) | also measured
110 fold | 96 fold | COc1cccc(Cn2cc(C(=O)NCCCCN3CCc4cc(OC)c(OC)cc4C3)nn2)c1 [39b, N-(4-(6,7-Dimethoxy-3,4-dihydro-1H-isoquinolin-2-yl)butyl)-1-(3-methoxybenzyl)-1H-1,2,3-triazole-4-carboxamide] | –
34 fold | 82 fold | COc1cc2c(cc1OC)CN(CCCCNC(=O)c1cn(Cc3ccccc3)nn1)CC2 [39d, 1-Benzyl-N-(4-(6,7-dimethoxy-3,4-dihydro-1H-isoquinolin-2-yl)-butyl)-1H-1,2,3-triazole-4-carboxamide] | –
198 fold | 105 fold | COc1ccccc1Cn1cc(C(=O)NCCCCN2CCc3cc(OC)c(OC)cc3C2)nn1 [39a, N-(4-(6,7-Dimethoxy-3,4-dihydro-1H-isoquinolin-2-yl)butyl)-1-(2-methoxybenzyl)-1H-1,2,3-triazole-4-carboxamide] | –
63 fold | 205 fold | COc1ccc(Cn2cc(C(=O)NCCCCN3CCc4cc(OC)c(OC)cc4C3)nn2)cc1 [39c, N-(4-(6,7-Dimethoxy-3,4-dihydro-1H-isoquinolin-2-yl)butyl)-1-(4-methoxybenzyl)-1H-1,2,3-triazole-4-carboxamide] | –
